Test system: Mus musculus
Experiment: Cognition enhancing activity in sc dosed mouse assessed as reversal of scopolamine-induced amnesia measured up to 24 hrs treated 20 mins before training session by passive-avoidance test
Format: functional
Settings: read-out: MED
How it was run: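 Mouse passive-avoidance test (Jarvik and Kopp, slightly modified). Compounds in DMSO/saline (1:10), given s.c. 20 min before training, tested in a 1:10 dose-dilution sequence. Amnesia induced by scopolamine 1.5 mg/kg i.p. immediately after punishment. Mean of 8–16 mice per group; activity reported as minimal effective dose (MED, mg/kg).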

Compound | minimal effective dose [mg/kg]
O=C(c1ccccc1)N1CCNCC1 | 0.1
CC(=O)N1CCN(S(=O)(=O)c2ccc(F)cc2)C(C)C1 (centres undefined) | 0.1
CC(=O)N1CCN(S(=O)(=O)c2ccc(F)cc2)CC1C (centres undefined) | 1
CCC(=O)N1CCN(C(=O)c2ccccc2)C(C)C1 (centres undefined) | 0.1
CCC(=O)N1CCN(C(=O)c2ccccc2)CC1C (centres undefined) | > 10
CC(=O)N1CCN(S(=O)(=O)c2ccc(F)cc2)CC1 | 0.01
CCC(=O)N1CCNC(c2ccccc2)C1 (centres undefined) | > 10
CC(=O)N1CCNC(c2ccccc2)C1 (centres undefined) | > 10
O=S(=O)(c1ccc(F)cc1)N1CCNC(c2ccccc2)C1 (centres undefined) | > 10
CCC(=O)N1CCN(C(=O)c2ccccc2)C[C@@H]1c1ccccc1 | 1
CCC(=O)N1CCN(C(=O)c2ccccc2)C[C@H]1c1ccccc1 | 0.1
CCC(=O)N1CCN(C(=O)c2ccccc2)C(c2ccccc2)C1 (centres undefined) | 1
CC(=O)N1CCN(S(=O)(=O)c2ccc(F)cc2)C(c2ccccc2)C1 (centres undefined) | 10
CC(=O)N1CCN(S(=O)(=O)c2ccc(F)cc2)CC1c1ccccc1 (centres undefined) | > 10
CCC(=O)N1CCN(C(=O)c2ccccc2)CC1Cc1ccccc1 (centres undefined) | 1
CCC(=O)N1CCN(C(=O)c2ccccc2)C(Cc2ccccc2)C1 (centres undefined) | 1
CCC(=O)N1CCNCC1 | 0.1
CCC(=O)N1CCN2C(=O)c3ccccc3C2C1 (centres undefined) | > 10
O=C1c2ccccc2C2CN(S(=O)(=O)c3ccc(F)cc3)CCN12 (centres undefined) | 0.1
O=C(c1ccccc1)N1CCNC(c2ccccc2)C1 (racemic) | > 10
CCC(=O)N1CCN(C(=O)c2ccccc2)CC1c1ccccc1 (racemic) | 0.1
NC(=O)CN1CCCC1=O [PIRACETAM] | 30
CCC(=O)N1CCN(C(=O)c2ccccc2)CC1 [SUNIFIRAM] | 0.001
O=C1CCC2CN(S(=O)(=O)c3ccc(F)cc3)CCN12 (centres undefined) [UNIFIRAM] | 0.001

— ChEMBL document CHEMBL3400141, “Substituted piperazines as nootropic agents: 2- or 3-phenyl derivatives structurally related to the cognition-enhancer DM235” (Bioorg Med Chem Lett, 2015)
